This passage reports IC50 and Activity results from ChEMBL document CHEMBL1154285, “Meroterpenes from Dichrostachys cinerea inhibit protein farnesyl transferase activity” (J Nat Prod, 2009).

pIC50: −log10 of the molar value.

Assay [1] in a line: Inhibition of rat farnesyl transferase after 30 mins. In outline: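 Rat PFTase at 10 nM, added last to start the reaction, in 50 mM Tris/HCl pH 7.5 with 5 mM MgCl2, 5 mM DTT, 0.1 mM ZnCl2 and 0.2% octyl-β-D-glucopyranoside. Substrates were 10 µM GCVLS-dansyl and 10 µM farnesyl pyrophosphate. Compounds from 0.3 nM to 100 µM, 1% DMSO final, in triplicate. Incubation 30 min at 37 °C; fluorescence read at ex 340/em 505 nm. IC50 from sigmoidal dose-response fit.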

The nature of assay [2]: Cytotoxicity against human WM266.4 cells after 72 hrs by ATP lite assay. It is filed as functional, WM 266-4. In outline: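 Metastatic melanoma WM 266-4 cells (ATCC), 5000 per well, in RPMI with 10% FBS, 50 µg/mL streptomycin and 50 U/mL penicillin. Compounds were present for 72 h at 1% DMSO final, in triplicate. Viability was read by ATPLite luminescence. IC50 from sigmoidal dose-response fit.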

In general, pIC50 refers to −log10 of the IC50, conventionally taken in molar units. A lower pIC50 goes with a high IC50. As for `COC1=CC(=O)[C@@]2(c3cc(=O)c4c(O)cc(O)cc4o3)[C@H](C[C@]3(O)[C@@]4(C)C[C@@H](O)CC(C)(C)[C@@H]4CC[C@@]3(C)O)C(C)=CC[C@H]2C1=O`, the negative logarithm of the IC50 (pIC50) in assay [1] was 4.77. This molecule registered an Activity in assay [2] of over 10 µM.

`C=C1[C@@H](O)C[C@H]2[C@](C)(CO)CCC[C@]2(C)[C@H]1C[C@@H]1C(C)=CC[C@H]2C(=O)C(OC)=CC(=O)[C@@]12c1cc(=O)c2c(O)cc(O)cc2o1` [DICHROSTACHINE A] gave a negative-log IC50 (pIC50) in assay [1] of 5.00. This molecule displayed an Activity in assay [2] of over 10 µM. The matching figures for `C=C1[C@@H](O)C[C@H]2C(C)(C)C[C@H](O)C[C@]2(C)[C@H]1C[C@@H]1C(C)=CC[C@H]2C(=O)C(OC)=CC(=O)[C@@]12c1cc(=O)c2c(O)cc(O)cc2o1` [DICHROSTACHINE B]: 4.40 and over 10 µM.

`C=C1[C@@H](O)C[C@H]2C(C)(C)CCC[C@]2(C)[C@H]1C[C@@H]1C(C)=CC[C@H]2C(=O)C(OC)=CC(=O)[C@@]12c1cc(=O)c2c(O)cc(O)cc2o1` [DICHROSTACHINE C] gave a pIC50 in assay [1] of 5.24. This molecule returned an Activity in assay [2] of over 10 µM. In the same order, the values of `C=C1[C@@H](O)C[C@H]2C(C)(C)C[C@H](O)C[C@]2(C)[C@@]1(O)C[C@@H]1C(C)=CC[C@H]2C(=O)C(OC)=CC(=O)[C@@]12c1cc(=O)c2c(O)cc(O)cc2o1` [DICHROSTACHINE D] are 4.07 and over 10 µM. The matching figures for `C=C1[C@@H](O)C[C@@H]2[C@](C)(CCC[C@@]2(C)C(=O)O)[C@H]1C[C@@H]1C(C)=CC[C@H]2C(=O)C(OC)=CC(=O)[C@@]12c1cc(=O)c2c(O)cc(O)cc2o1` [DICHROSTACHINE E]: 4.40 and over 10 µM.

The molecule `C=C1[C@@H](O)C[C@@H]2[C@](C)(CCC[C@@]2(C)C=O)[C@H]1C[C@@H]1C(C)=CC[C@H]2C(=O)C(OC)=CC(=O)[C@@]12c1cc(=O)c2c(O)cc(O)cc2o1` [DICHROSTACHINE H] gave a negative logarithm of the IC50 (pIC50) in assay [1] of 5.74. In assay [2], this molecule had an Activity of over 10 µM. The matching figures for `C=C1C(=O)C[C@H]2C(C)(C)CCC[C@]2(C)[C@H]1C[C@@H]1C(C)=CC[C@H]2C(=O)C(OC)=CC(=O)[C@@]12c1cc(=O)c2c(O)cc(O)cc2o1` [DICHROSTACHINE L]: 5.49 and over 10 µM. In the same order, the values of `C=C1C(=O)C[C@H]2C(C)(C)CCC[C@]2(C)[C@H]1C[C@@H]1C(C)=CC[C@H]2C(=O)C(OC)=CC(=O)[C@@]12c1cc(=O)c2c(O)cc(OC)cc2o1` [DICHROSTACHINE M] are 5.52 and 3.1 µM. On to `C=C1C(=O)C[C@H]2C(C)(C)C[C@H](O)C[C@]2(C)[C@@]1(O)C[C@@H]1C(C)=CC[C@H]2C(=O)C(OC)=CC(=O)[C@@]12c1cc(=O)c2c(O)cc(OC)cc2o1` [DICHROSTACHINE N], for which the Activity in assay [2] stood at 2.8 µM.

In the case of `C=C1[C@@H](O)C[C@H]2C(C)(C)CCC[C@]2(C)[C@H]1C[C@@H]1C(C)=CC[C@H]2C(O)C(OC)=CC(=O)[C@@]12c1cc(=O)c2c(O)cc(O)cc2o1` (stereo not given in full) [DICHROSTACHINE O], the pIC50 in assay [1] was 4.60. The molecule further registered an Activity in assay [2] of over 10 µM. Molecule `C=C1[C@@H](O)C[C@H]2C(C)(C)CCC[C@]2(C)[C@H]1C[C@@H]1C(C)=CC[C@H]2C(O)C(=O)C=C[C@@]12c1cc(=O)c2c(O)cc(O)cc2o1` (stereo not given in full) [DICHROSTACHINE P] showed a negative logarithm of the IC50 (pIC50) in assay [1] of 5.15. In addition, the Activity in assay [2] was over 10 µM. Molecule `NC(=O)N1CCC(CC(=O)N2CCC([C@H]3c4ncc(Br)cc4CCc4cc(Cl)cc(Br)c43)CC2)CC1` [LONAFARNIB] had a negative-log IC50 (pIC50) in assay [1] of 7.00. For the same molecule, the Activity in assay [2] is over 10 µM.
